Laboratory results from ChEMBL document CHEMBL1153061, “Synergism of virtual screening and medicinal chemistry: identification and optimization of allosteric antagonists of metabotropic glutamate receptor 1” (Bioorg Med Chem, 2009).
Calls of active or inactive are those of the source. The calls are words filed in the database; no cut-off is given here.

Tests used:
[1] = biological target: T1, Metabotropic glutamate receptor 1 (Rattus norvegicus, UniProt P23385); assay: Displacement of [3H]E-3-(2-chloro-8-methylquinolin-3-yl)-1-(thiophen-2-yl)prop-2-en-1-one from mGluR1 in rat cerebellar membrane after 14 to 16 hrs by scintillation counting; type: cell membranes, Cerebellum
[2] = biological target: T1, Metabotropic glutamate receptor 1; assay: Allosteric antagonist activity at mGluR1 in Sprague-Dawley rat cerebellar granule cells assessed as accumulation of [3H]inositol phosphate by liquid scintillation counting; type: functional
Outline: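 Cerebellar granule cells from P8 Sprague Dawley rats grown in BEM with 10% foetal calf serum and 2 mM glutamine. At 6 DIV switched to inositol-free DMEM with [3H]-myo-inositol (0.5 µCi/100 µl/well) for 48 h. Cells preincubated 15 min at 37 °C in Locke's buffer (20 mM LiCl, pH 7.4), then 45 min with agonists/test ligands. Lysed with 0.1 M HCl 10 min on ice. Inositol phosphates isolated on formate columns, eluted with 1 M ammonium formate/0.1 M formic acid, counted by liquid scintillation.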

[3] = biological target: Metabotropic glutamate receptor 5 (Rattus norvegicus, UniProt P31424); assay: Displacement of [3H]MPEP from mGluR5 in rat cortical membrane after 60 mins by liquid scintillation counting; type: cell membranes
Outline: (§1)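 Rat cortical membranes, 125–250 µg protein, incubated with 5 nM [3H]-MPEP (50.2 Ci/mmol) and varying concentrations of test agent. Filters rinsed, and bound radioactivity counted by liquid scintillation.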

Rattus norvegicus = organism: Rattus norvegicus; assay: Selectivity ratio of Ki for mGluR5 in rat cortical membrane to Ki for mGluR1 in rat cerebellar membrane; type: cell membranes
[4] = Solubility in water; type: physicochemical; settings: buffer
[5] = biological target: Metabotropic glutamate receptor 1 (Homo sapiens, UniProt Q13255); assay: Binding affinity to human GluR1 by FLIPR assay
[6] = biological target: Metabotropic glutamate receptor 5 (Rattus norvegicus) (UniProt P31424); assay: Binding affinity to GluR5 in rat cortical membrane up to 10 uM; type: cell membranes; outline: as §1
Metabotropic glutamate receptor 5 (Rattus norvegicus), sequence (P31424 21-1203 limits assumed): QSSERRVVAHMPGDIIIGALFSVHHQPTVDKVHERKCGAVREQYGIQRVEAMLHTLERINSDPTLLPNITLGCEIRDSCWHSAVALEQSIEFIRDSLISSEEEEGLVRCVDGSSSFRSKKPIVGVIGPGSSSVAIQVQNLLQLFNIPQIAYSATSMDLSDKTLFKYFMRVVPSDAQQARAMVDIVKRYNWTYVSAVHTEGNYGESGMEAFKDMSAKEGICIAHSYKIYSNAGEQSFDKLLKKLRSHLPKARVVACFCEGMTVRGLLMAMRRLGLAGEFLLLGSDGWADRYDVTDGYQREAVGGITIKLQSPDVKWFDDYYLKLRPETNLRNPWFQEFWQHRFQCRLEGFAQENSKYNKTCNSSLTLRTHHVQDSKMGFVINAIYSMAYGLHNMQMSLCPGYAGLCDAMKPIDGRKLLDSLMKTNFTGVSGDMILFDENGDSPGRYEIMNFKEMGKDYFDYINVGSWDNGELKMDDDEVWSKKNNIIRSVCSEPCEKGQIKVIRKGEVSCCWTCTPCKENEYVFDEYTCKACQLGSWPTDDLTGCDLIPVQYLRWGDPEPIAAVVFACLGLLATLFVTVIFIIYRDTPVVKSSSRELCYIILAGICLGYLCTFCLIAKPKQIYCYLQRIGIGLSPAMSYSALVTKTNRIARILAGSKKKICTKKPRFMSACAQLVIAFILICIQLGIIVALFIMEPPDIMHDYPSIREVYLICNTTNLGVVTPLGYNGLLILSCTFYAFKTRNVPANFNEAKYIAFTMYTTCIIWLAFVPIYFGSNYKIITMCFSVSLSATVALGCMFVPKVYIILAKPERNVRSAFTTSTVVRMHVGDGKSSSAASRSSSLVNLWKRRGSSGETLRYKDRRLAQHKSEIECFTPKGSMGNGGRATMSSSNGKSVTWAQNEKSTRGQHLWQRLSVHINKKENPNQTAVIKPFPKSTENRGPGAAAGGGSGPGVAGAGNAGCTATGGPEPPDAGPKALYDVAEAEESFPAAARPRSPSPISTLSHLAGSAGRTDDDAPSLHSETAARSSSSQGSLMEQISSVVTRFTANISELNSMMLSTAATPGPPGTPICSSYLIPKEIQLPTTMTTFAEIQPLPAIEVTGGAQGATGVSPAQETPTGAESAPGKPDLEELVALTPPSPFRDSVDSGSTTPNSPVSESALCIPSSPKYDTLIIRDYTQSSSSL

Metabotropic glutamate receptor 5, sequence (P31424 whole entry): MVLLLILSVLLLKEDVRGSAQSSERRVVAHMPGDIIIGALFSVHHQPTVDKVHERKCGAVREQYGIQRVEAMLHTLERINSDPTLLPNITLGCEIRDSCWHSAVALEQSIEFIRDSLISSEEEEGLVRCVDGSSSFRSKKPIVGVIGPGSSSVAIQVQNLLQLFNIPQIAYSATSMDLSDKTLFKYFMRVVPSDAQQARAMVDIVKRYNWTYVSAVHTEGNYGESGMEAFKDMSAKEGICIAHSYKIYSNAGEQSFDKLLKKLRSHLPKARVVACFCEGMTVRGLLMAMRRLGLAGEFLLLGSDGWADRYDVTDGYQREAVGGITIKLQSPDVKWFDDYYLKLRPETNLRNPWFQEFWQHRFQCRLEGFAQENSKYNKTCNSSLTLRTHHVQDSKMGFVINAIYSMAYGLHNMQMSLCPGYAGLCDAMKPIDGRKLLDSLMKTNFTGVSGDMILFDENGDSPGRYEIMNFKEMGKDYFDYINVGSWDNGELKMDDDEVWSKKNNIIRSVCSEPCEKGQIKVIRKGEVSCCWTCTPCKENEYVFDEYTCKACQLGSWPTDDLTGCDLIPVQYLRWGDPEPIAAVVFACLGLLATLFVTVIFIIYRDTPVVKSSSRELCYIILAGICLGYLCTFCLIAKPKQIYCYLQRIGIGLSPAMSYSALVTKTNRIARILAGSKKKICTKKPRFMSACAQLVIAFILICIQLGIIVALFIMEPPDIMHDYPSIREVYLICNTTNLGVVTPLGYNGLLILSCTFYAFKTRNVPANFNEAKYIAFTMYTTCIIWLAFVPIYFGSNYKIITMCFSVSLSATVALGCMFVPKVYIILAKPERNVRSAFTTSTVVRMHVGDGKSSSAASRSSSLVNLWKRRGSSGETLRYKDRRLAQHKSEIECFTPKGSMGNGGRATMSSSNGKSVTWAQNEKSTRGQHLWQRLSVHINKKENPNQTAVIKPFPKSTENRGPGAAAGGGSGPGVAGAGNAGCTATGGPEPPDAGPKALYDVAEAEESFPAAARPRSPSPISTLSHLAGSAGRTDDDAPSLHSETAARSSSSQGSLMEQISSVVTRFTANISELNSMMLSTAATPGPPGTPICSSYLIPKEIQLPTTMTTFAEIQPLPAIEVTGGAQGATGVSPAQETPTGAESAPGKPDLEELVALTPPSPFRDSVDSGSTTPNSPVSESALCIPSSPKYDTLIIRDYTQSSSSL
T1 sequence (P23385 whole entry): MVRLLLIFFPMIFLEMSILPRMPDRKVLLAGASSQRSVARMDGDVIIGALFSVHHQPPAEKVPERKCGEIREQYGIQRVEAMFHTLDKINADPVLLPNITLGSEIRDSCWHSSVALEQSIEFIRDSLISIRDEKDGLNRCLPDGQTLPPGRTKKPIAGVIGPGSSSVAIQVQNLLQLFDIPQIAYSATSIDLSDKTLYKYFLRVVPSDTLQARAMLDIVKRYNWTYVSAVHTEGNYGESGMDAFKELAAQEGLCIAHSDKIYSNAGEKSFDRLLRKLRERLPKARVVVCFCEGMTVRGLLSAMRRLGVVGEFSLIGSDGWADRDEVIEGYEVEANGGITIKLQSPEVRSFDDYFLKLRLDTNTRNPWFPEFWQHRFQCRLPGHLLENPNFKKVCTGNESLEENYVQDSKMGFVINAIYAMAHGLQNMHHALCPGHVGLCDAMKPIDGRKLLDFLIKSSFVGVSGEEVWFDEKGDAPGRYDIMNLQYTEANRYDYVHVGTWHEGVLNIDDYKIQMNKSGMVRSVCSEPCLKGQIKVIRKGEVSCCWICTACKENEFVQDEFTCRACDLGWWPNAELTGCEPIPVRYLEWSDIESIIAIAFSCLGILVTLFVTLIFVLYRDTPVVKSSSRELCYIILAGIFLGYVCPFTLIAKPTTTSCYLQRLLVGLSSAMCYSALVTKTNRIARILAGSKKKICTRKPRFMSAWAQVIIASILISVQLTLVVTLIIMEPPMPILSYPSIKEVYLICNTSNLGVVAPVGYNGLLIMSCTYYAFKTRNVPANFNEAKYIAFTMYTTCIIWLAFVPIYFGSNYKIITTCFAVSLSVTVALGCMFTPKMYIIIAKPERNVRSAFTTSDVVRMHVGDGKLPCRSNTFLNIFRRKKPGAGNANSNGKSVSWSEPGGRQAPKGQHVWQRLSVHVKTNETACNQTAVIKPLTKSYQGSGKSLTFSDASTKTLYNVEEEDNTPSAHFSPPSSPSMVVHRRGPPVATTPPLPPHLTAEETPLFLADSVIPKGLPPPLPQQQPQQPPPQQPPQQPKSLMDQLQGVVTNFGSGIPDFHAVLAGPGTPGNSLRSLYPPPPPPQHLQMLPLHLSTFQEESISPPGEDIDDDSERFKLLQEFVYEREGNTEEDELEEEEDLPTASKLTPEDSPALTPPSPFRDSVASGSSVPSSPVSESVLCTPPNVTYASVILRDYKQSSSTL
Metabotropic glutamate receptor 1 (Homo sapiens, UniProt Q13255), sequence (Q13255 whole entry): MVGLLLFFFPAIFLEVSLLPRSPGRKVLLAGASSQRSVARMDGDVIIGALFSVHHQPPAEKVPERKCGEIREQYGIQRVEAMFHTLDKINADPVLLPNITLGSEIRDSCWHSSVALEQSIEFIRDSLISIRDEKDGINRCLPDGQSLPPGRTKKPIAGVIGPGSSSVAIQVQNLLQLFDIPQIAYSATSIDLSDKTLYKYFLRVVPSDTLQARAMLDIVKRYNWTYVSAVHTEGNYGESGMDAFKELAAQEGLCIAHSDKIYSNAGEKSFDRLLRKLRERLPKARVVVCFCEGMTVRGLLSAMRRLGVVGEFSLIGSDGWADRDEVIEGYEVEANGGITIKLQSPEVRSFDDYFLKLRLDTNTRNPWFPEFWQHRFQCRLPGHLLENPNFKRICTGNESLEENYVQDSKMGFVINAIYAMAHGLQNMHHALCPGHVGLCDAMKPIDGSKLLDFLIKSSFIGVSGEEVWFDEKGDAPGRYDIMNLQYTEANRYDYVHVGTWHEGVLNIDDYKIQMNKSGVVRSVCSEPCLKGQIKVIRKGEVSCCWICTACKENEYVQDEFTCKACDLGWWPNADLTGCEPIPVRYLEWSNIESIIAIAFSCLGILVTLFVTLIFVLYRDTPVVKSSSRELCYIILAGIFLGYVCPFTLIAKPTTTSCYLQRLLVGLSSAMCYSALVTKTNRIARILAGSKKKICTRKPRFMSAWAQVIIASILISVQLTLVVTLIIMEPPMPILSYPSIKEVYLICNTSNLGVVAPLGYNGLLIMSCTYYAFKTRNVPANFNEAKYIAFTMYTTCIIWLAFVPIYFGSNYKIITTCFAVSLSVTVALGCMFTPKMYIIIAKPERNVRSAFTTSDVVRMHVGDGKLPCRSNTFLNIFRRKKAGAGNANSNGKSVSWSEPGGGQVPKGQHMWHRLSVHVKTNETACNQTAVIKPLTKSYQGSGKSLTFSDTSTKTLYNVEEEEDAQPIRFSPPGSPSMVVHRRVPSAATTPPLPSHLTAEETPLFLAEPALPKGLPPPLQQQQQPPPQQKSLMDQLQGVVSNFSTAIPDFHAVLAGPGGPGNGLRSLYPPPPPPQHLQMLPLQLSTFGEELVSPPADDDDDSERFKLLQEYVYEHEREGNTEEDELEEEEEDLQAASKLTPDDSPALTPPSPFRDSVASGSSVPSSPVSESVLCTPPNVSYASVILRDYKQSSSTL

Row | SMILES | Ki [1] [µM] | IC50 [2] [µM] | Ki [3] [µM] | Ratio Ki (Rattus norvegicus) | solubility [4] | Ki [5] [µM] | Activity [6]
1 | O=c1cc(-c2ccccc2)c2ccc(OCc3cccc(Oc4ccccc4)c3)cc2o1 | > 40 | > 40 | – | – | – | – | –
2 | COc1ccc(C(=O)/C=C/c2cc3cc(C)ccc3nc2Cl)cc1 | > 40 | 20.5 | > 100 | – | – | – | –
3 | O=C(c1ccccc1)c1ccc(/N=C/c2ccc(Br)cc2)cc1 | > 40 | > 40 | – | – | – | – | –
4 | CCCCOc1ccc(-c2nnc(-c3ccc(-c4ccccc4)cc3)s2)cc1 | > 40 | 28.4 | – | – | – | – | –
5 | COc1ccc(C(=O)c2ccc(C(=O)c3ccc(C)c(OC)c3)cc2)cc1C | > 40 | > 40 | – | – | – | – | –
6 | COc1cc2c(cc1OC)C(Cc1ccccc1)=NC(C)(C)C2 | > 40 | > 40 | – | – | – | – | –
7 | COc1ccc(C(=O)/C=C/c2ccc(OC3CSC3)cc2)cc1 | > 40 | > 40 | – | – | – | – | –
8 | CCCCCCOc1ccc(C(=O)Oc2ccc(C3CCCCC3)cc2)cc1 | > 40 | > 40 | – | – | – | – | –
9 | Cc1cccc2cc(/C=C/C(=O)c3ccccc3)c(Cl)nc12 | > 40 | 8.5 | > 100 | – | – | – | –
10 | COc1ccc(C(=O)/C=C/c2cc3ccc(C)cc3nc2Cl)cc1 | > 40 | 39.3 | > 100 | – | – | – | –
11 | CCCCCCc1cc2c3c(c(=O)oc2cc1OC)CCC3 | > 40 | 23.9 | – | – | – | – | –
12 | O=C(/C=C/c1cnc2ccccc2c1)C1CC1 | > 100 | – | > 100 | – | – | – | –
13 | CC(Oc1ccc2c(c1)oc(=O)c1ccccc12)c1ccccc1 (configuration not stated) | > 40 | > 40 | – | – | – | – | –
14 | CCOc1ccc(C(=O)/C=C/c2ccc(OCc3ccc(Cl)cc3Cl)cc2)cc1 | > 40 | > 40 | – | – | – | – | –
15 | Cc1ccc(C(=O)c2ccc(Oc3ccccc3)cc2)cc1C | > 40 | 15.3 | – | – | – | – | –
16 | CCCCC1CCC(C(=O)Oc2ccc(C(C)=O)cc2)CC1 (configuration not stated) | > 40 | > 40 | – | – | – | – | –
17 | O=c1cc(-c2ccccc2)c2ccc(OCc3ccc(F)cc3)cc2o1 | > 40 | 23.9 | – | – | – | – | –
18 | O=c1cc(-c2ccccc2)c2cc(Cl)c(OCc3ccc(F)cc3)cc2o1 | > 40 | > 40 | – | – | – | – | –
19 | COc1ccc(-c2cc(C)nc(-c3ccc(OC)c(Br)c3)c2)cc1Br | > 40 | > 40 | – | – | – | – | –
20 | CCn1c2ccccc2c2cc(/C=N/c3ccc(C)c(F)c3)ccc21 | > 40 | > 40 | – | – | – | – | –
21 | O=C(/C=C/c1ccc(Cl)cc1)c1ccc(Oc2ccccc2)cc1 | > 40 | 30 | – | – | – | – | –
22 | CC(=O)c1ccc(OC(=O)c2ccc(-c3ccccc3)cc2)cc1 | > 40 | > 40 | – | – | – | – | –
23 | CCCCCc1ccc(-c2ccc(OC(=O)C3CCC(CC)CC3)cc2)nc1 (configuration not stated) | > 40 | 22.5 | – | – | – | – | –
24 | O=C(c1ccc(Cl)cc1)c1ccc2c(c1)CCCCO2 | > 40 | > 40 | – | – | – | – | –
25 | Cc1ccc2cc(/C=C/C(=O)c3c(C)coc3C)c(Cl)nc2c1 | > 40 | > 40 | > 100 | – | – | – | –

Now those with a lower Ki [1], led by results:

Row | Ki [1] [µM] | IC50 [2] [µM] | Ki [3] [µM] | Ratio Ki (Rattus norvegicus) | solubility [4] | Ki [5] [µM] | Activity [6] | SMILES
26 | 36.2 | 10.6 | – | – | – | – | – | CC(CC(=O)c1ccc2c(c1)OCCO2)c1ccccc1 (configuration not stated)
27 | 17.2 | 2.97 | > 100 | – | – | – | – | Cc1ccc2cc(/C=C/C(=O)c3cccs3)c(Cl)nc2c1
28 | 9.93 | 0.74 | > 100 | – | – | – | – | Cc1ccc2nc(Cl)c(/C=C/C(=O)c3cccs3)cc2c1
29 | 9.18 | 1.7 | > 100 | – | – | – | – | Cc1ccc2nc(Cl)c(/C=C/C(=O)c3ccccc3)cc2c1
30 | 7.04 | – | 22.9 | 3.26 | – | – | – | O=C(C1CC1c1cccnc1)C12CC3CC(CC(C3)C1)C2 (configuration not stated)
31 | 5.23 | – | 30.6 | 5.9 | – | – | – | CC(C)(C)C(=O)/C=C/c1cnc2ccccc2c1
32 | 0.641 | – | 6.23 | 9.72 | – | – | – | O=C(/C=C/c1ccc2c(c1)OCCO2)C12CC3CC(CC(C3)C1)C2
33 | 0.304 | – | 18.4 | 60.5 | – | – | – | COc1ccc(C2CC2C(=O)C23CC4CC(CC(C4)C2)C3)cn1 (configuration not stated)
34 | 0.294 | – | 5.15 | 17.5 | – | – | – | COc1ccc(/C=C/C(=O)C23CC4CC(CC(C4)C2)C3)cc1C
35 | 0.137 | – | > 100 | > 730 | – | – | inactive | O=C(C1CC1c1cnc2ccccc2c1)C12CC3CC(CC(C3)C1)C2 (configuration not stated)
36 | 0.024 | – | 27.8 | 1160 | Soluble | 0.11 | – | O=C(C1CC1c1ccc(N2CCOCC2)nc1)C12CC3CC(CC(C3)C1)C2 (configuration not stated)
37 | 0.021 | – | 0.807 | 29.9 | – | – | – | O=C(/C=C/c1cnc2ccccc2c1)C12CC3CC(CC(C3)C1)C2
